What was measured:
[1] = system: MS2 coat protein; assay: apparent Kd, MS2 coat protein; higher = weaker binding; RNA-MaP array; tryptophan 2.4 mM where present
How it was run: (§1)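 Stalled E. coli RNA polymerase transcribed the designs on Illumina sequencing-chip clusters. SNAP-549-labelled MS2 coat protein was titrated from 0.7 or 1.5 nM, doubling to 3 µM, without and then with constant ligand, in 100 mM Tris-HCl pH 7.5, 80 mM KCl, 4 mM MgCl2, BSA, DTT, yeast tRNA and Tween-20. Per-cluster binding curves were fitted to green signal normalised to red-channel RNA signal and control-cluster median Fmax. The apparent Kd is the median of the filtered fits.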

[2] = system: MS2 coat protein; assay: apparent Kd, MS2 coat protein; higher = weaker binding; RNA-MaP array; theophylline 2 mM where present
How it was run: as §1

[3] = designed as: OFF switch for tryptophan, no ligand
[4] = ligand present: tryptophan, designed as: OFF switch for tryptophan
[5] = designed as: ON switch for tryptophan, no ligand
[6] = ligand present: tryptophan, designed as: ON switch for tryptophan
[7] = designed as: ON switch for theophylline, no ligand
[8] = ligand present: theophylline, designed as: ON switch for theophylline
[9] = designed as: OFF switch for theophylline, no ligand
[10] = ligand present: theophylline, designed as: OFF switch for theophylline

GGAAAAGAAAGAAAAGAAAUCCCUCCCUCCCGAGGACCGGUACGGCCGCCACUCGCCCUCCCUCCCACAUGAGGAUCACCCAUGU
apparent Kd [1, 3]: 23.5 nM | apparent Kd [1, 4]: 23.4 nM

AGUUCCAGGUCGGCCGCCACUGGCAUGGCCGGUCCUCGGACUUACAUGAGGAUCACCCAUGUGAACAGGACCGGGACCGCAUGGG
apparent Kd [1, 3]: 38.3 nM | apparent Kd [1, 4]: 48.2 nM

GCGACCCUGAGAUCCUACGUAACGUGAACACGAGGACCGGUACGGCCGCCACUCGAGAGAACAUGAGGAUCACCCAUGUCUGAGC
apparent Kd [1, 3]: 32.9 nM | apparent Kd [1, 4]: 88.5 nM

AGCACGGUGAUGGUAGCCGGACGCUAGGUACGAGGACCGGUACGGCCGCCACUCGAAGUCCUACGACAUGAGGAUCACCCAUGUA
apparent Kd [1, 5]: 53.5 nM | apparent Kd [1, 6]: 40.5 nM

AAUCUGUCGGGUGAUACCAGCCUCGGCACAUCUCGUGCCGAACAUGAGGAUCACCCAUGUGGCCCUUGGCAGCACAUGACAAAUC
apparent Kd [2, 7]: 381 nM | apparent Kd [2, 8]: 85.3 nM

CUUGACAUGAGGAUCACCCAUGUUGGUAAACGAGGACCGGUACGGCCGCCACUCGGUUACGUGUAGUACCGGUAAGAUCCAGGGU
apparent Kd [1, 5]: 29.3 nM | apparent Kd [1, 6]: 27.1 nM

AUUUAUGGUCGUGAUACCAGACAUACAUGAGGAUCACCCAUGUGAAAUAACAUAAUUUAGGUCCCUUGGCAGCACUUUUUAAUUA
apparent Kd [2, 7]: 53.8 nM | apparent Kd [2, 8]: 38.3 nM

UGGAAAGCACAUGAGGAUCACCCAUGUGAUACCAGCUGAAACUAAGGCCCUUGGCAGCACAUGGUACCAACCCUUUGGUAGUCCA
apparent Kd [2, 9]: 11.9 nM | apparent Kd [2, 10]: 50.5 nM

ACAUGAGGAUCACCCAUGUGGCGUCUUGAUACCAGACGAGAAGUAGUCCCUUGGCAGCAAAUACGUGAGGAUCACACAUGUGCGA
apparent Kd [2, 9]: 23.2 nM | apparent Kd [2, 10]: 37.3 nM

ACUUUGUCGGGUGAUACCAGCCUCGGCAAAUCUCGUGCCGAACAUGAGGAUCACCCAUGUGGCCCUUGGCAGCACAUGACAACUC
apparent Kd [2, 7]: 442 nM | apparent Kd [2, 8]: 70 nM

UUAGAUAUGACGGAUACCAGCGUGUUGUAGAACAUGAGGAUCACCCAUGUAGUGAUCGUGCGCCCUUGGCAGCUGGUAUGUUUGG
apparent Kd [2, 7]: 250 nM | apparent Kd [2, 8]: 898 nM

ACAUUGCGCUCGGCCGCCACUGGCUAUAGAUUUAUAGCAUUAAUGAACAUGAGGAUCACCCAUGUCAGGACCGGGAGCGAACCAU
apparent Kd [1, 5]: 12.7 nM | apparent Kd [1, 6]: 14.5 nM

AGCACUGUGGCGGCCGCCACUACAUAUAGGGUGGUCAGGCCCAUAAUACAUGAGGAUCACCCAUGUAGGACCGGGCCUCAGUGCA
apparent Kd [1, 3]: 15 nM | apparent Kd [1, 4]: 14.8 nM

UAUAAAAUAACAGAUACCAGCGUGUUAUAAAACAUGAGGAUCACCCAUGUAGUGAUCAAGCGCCCUUGGCAGCUGGUAUUUUAUG
apparent Kd [2, 7]: 79.3 nM | apparent Kd [2, 8]: 133 nM

AUCGUACCUAGUGAUACCAGCAAGUGAUCAUAACAUGAGGAUCACCCAUGUAAUCAGUGAUGCCCUUGGCAGCAUAAUCGUUACA
apparent Kd [2, 7]: 193 nM | apparent Kd [2, 8]: 155 nM

UGACAUUGCUCAGAUACCAGACAUGAGGAUCACCCAUGUACCAAGGUAAGAAAAUAACAUGUCCCUUGGCAGCUGAGCAAUGUCU
apparent Kd [2, 9]: 16.2 nM | apparent Kd [2, 10]: 240 nM

GGAUAGGACACGGCCGCCACUGCGGCUAGAUACUAGCACAUUUCCUCACAUGAGGAUCACCCAUGUAGGACCGGGUGUCCUAUCG
apparent Kd [1, 3]: 95.7 nM | apparent Kd [1, 4]: 132 nM

AUAUUAGACCUGGAUACCAGCGACAUGAGGAUCACCCAUGUAUGUGCAUCAGCCAUGAUAUGCCCUUGGCAGCCACCGAGGUCGU
apparent Kd [2, 9]: 13.6 nM | apparent Kd [2, 10]: 37.2 nM

ACAUGAGGAUCACCCAUGUGUGUAAGUCCUCGAGGACCGGUACGGCCGCCACUCGAACGAGUGUAACAUACUUGUUACAAGUAUG
apparent Kd [1, 5]: 24 nM | apparent Kd [1, 6]: 24.4 nM

ACUCGGUGUUUGUUGCUCCGAGUUUAUGAUACCAGUUAGUUUUAUGGCCCUUGGCAGCAUAGGACAUGAGGAUCACCCAUGUGUU
apparent Kd [2, 7]: 31.7 nM | apparent Kd [2, 8]: 53.8 nM

AUAUGAUCAUAUGAUACCAGAAAUGGUAUUCCUUUCUUUCUUACAUGAGGAUCACCCAUGUUCCCUUGGCAGCAUAUGAUCAUAU
apparent Kd [2, 9]: 174 nM | apparent Kd [2, 10]: 193 nM

CUACAUUUGUAGAAACCGGUCAACAUUAUUCGAGGACCGGUACGGCCGCCACUCGUAUAUUUUUAUACAUGAGGAUCACCCAUGU
apparent Kd [1, 5]: 12 nM | apparent Kd [1, 6]: 11.4 nM

AUAUGAUCAUGUGAUACCAGAAAUGGUAGUCCUCGCUGGAUUACAUGAGGAUCACCCAUGUUCCCUUGGCAGCAUAUGAUCAUAU
apparent Kd [2, 9]: 66.6 nM | apparent Kd [2, 10]: 751 nM

AGUAAUAAUAUAAAUAAUAUUAGGUCAUGGCGAGGACCGGUACGGCCGCCACUCGGUUACAUGAGGAUCACCCAUGUCCCGCUUA
apparent Kd [1, 3]: 30.5 nM | apparent Kd [1, 4]: 34.6 nM

AUCAUAAUAGACUCGUUUGAUUAUAUGGAACGAGGACCGGUACGGCCGCCACUCGUGAUUUACAUGAGGAUCACCCAUGUUAGCA
apparent Kd [1, 3]: 15.7 nM | apparent Kd [1, 4]: 13.9 nM
